Experimental data gathered from unrelated publications.
Protocols differ between the studies behind these lines.
MTNR1B: Melatonin receptor type 1B (MTNR1B, Homo sapiens, UniProt P49286)
CDK7 with cyclin H: Cyclin-dependent kinase 7, with cyclin H (CDK7, Homo sapiens, UniProt P50613)
BAZ1A: Bromodomain adjacent to zinc finger domain protein 1A (BAZ1A, Homo sapiens, UniProt Q9NRL2)

SMILES | target | assay | test system | setting | measurement | result
COc1cc2c(NC3CCN(C(C)C)CC3)nc(C3CCCCC3)nc2cc1OCCCN1CCCC1 | Histone-lysine N-methyltransferase EHMT2 (EHMT2, Homo sapiens, UniProt Q96KQ7) | thermal stability, DSF | – | 100 µM | ΔTm | 4 °C
COCC(CNC(C)=O)c1cccc2ccc(OC)cc12 (centres unmarked) | MTNR1B | cAMP, agonist, TR-FRET | CHO-K1 | 20 min | Emax | 67%
Cc1c(O)cc2oc3c(c(=O)c2c1O)-c1ccccc1OC3O (centres unmarked) | CDK7 with cyclin H | enzyme activity, inhibitor, ADP detection | – | 10 µM | inhibition | 60%
CN(C)C1CCN(CC#Cc2nn(C3CCCC3)c3nc(NCc4ccccc4)ncc23)C1 (centres unmarked) | Death-associated protein kinase 1 (DAPK1, Homo sapiens, UniProt P53355) | enzyme activity, inhibitor, FRET | – | 10 µM | inhibition | 7%
Cc1ccc(S(=O)(=O)NCC(=O)N2CCC[C@H]2C(=O)N[C@@H](CCCN=C(N)N)C(=O)Nc2ccc([N+](=O)[O-])cc2)cc1 | Prothrombin (F2, Homo sapiens, UniProt P00734) | enzyme activity, substrate, absorbance | – | – | Km | 26.3 µM
COc1ccc2cc3[n+](cc2c1OC)CCc1cc2c(cc1-3)OCO2 | CDK7 with cyclin H | enzyme activity, inhibitor, ADP detection | – | 10 µM | inhibition | 22.3%
COc1cc2c(CCNC(C)=O)c[nH]c2cc1I | MTNR1B | GTPγS binding, agonist, radiometric | – | cell membranes | Emax | 97%
Cc1cnc(Nc2ccc(OCCN3CCCC3)cc2)nc1Nc1cccc(S(=O)(=O)NC(C)(C)C)c1 | BAZ1A | thermal stability, DSF | – | 10 µM | ΔTm | 0.23 °C
COc1ccc2ncn(CCNC(C)=O)c2c1 | MTNR1B | β-arrestin recruitment, agonist | MT2 | – | Emax | 75%
COc1c2occc2cc2ccc(=O)oc12 | CDK7 with cyclin H | enzyme activity, inhibitor, ADP detection | – | 10 µM | inhibition | 22.3%
Cc1cc2c(cc1N1C(=O)c3cccc4c(Cl)ccc(c34)C1=O)n(C)c(=O)n2C | BAZ1A | thermal stability, DSF | – | 10 µM | ΔTm | -1 °C
CCc1ccc2scc(CCNC(C)=O)c2c1 | MTNR1B | cAMP, agonist, TR-FRET | CHO-K1 | 20 min | Emax | 75%
COc1cc(/C=C/C(=O)O)ccc1O | CDK7 with cyclin H | enzyme activity, inhibitor, ADP detection | – | 10 µM | inhibition | -9.7%
Cc1ccc(C(=O)Nc2ccc(CN3CCN(C)CC3)c(C(F)(F)F)c2)cc1C#Cc1cnc2cccnn12 | Serine/threonine-protein kinase RIO3 (RIOK3, Homo sapiens, UniProt O14730) | enzyme activity, inhibitor | – | 23.5 nM | remaining activity | 93%
